Assay results from ChEMBL document CHEMBL4689842, “EUbOPEN Chemogenomics Library wave 1” (2021).

Test system: U2OS
Test: Multiplex assay against U2OS
Type: toxicity, cell-based
Conditions: human
Summary of the method: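 Live cells were stained at seeding with Hoechst33342, BioTracker Green Microtubule Cytoskeleton Dye, MitoTracker Red and Annexin V Alexa Fluor 680. Following compound addition, they were imaged on a CQ1 microscope at 37°C and 5% CO2 and gated by CellPathfinder machine learning into Hoechst high-intensity objects or normal cells, with normal cells split into healthy, pyknosed or fragmented nuclei and pyknosed cells into mitotic or apoptotic. Tubulin, mitochondrial-mass and membrane-permeability phenotypes are per cents of healthy-nucleus cells.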

[1] = 12 h, 1 µM, compound concentration 1 uM, replicate 1
[2] = 12 h, 1 µM, compound concentration 1 uM, replicate 2
[3] = 12 h, 10 µM, compound concentration 10 uM, replicate 1
[4] = 12 h, 10 µM, compound concentration 10 uM, replicate 2
[5] = 24 h, 1 µM, compound concentration 1 uM, replicate 1
[6] = 24 h, 1 µM, compound concentration 1 uM, replicate 2
[7] = 24 h, 10 µM, compound concentration 10 uM, replicate 1
[8] = 24 h, 10 µM, compound concentration 10 uM, replicate 2
[9] = 48 h, 1 µM, compound concentration 1 uM, replicate 1
[10] = 48 h, 1 µM, compound concentration 1 uM, replicate 2
[11] = 48 h, 10 µM, compound concentration 10 uM, replicate 1
[12] = 48 h, 10 µM, compound concentration 10 uM, replicate 2

## O=C1NC(=O)C(c2cnc3ccccn23)=C1c1cn2c3c(cc(F)cc13)CN(C(=O)N1CCCCC1)CC2 [LY-2090314]
[1]
  Population Apoptotic (%): 37%
  Population Fragmented Nuclei (%): 8%
  Population Healthy Nuclei (%): 74%
  Population Hoechst High Intensity Objects (%): 8%
  Population Membrane Permeable-Phenotype (%): 5%
  Population Mitochondria Different-Phenotype (%): 31%
  Population Mitotic Cells (%): 62%
  Population Normal (%): 91%
  Population Pyknosed Nuclei (%): 17%
  Population Tubulin-Different-Phenotype (%): 38%
  Total Cell Count: 121
[2]
  Population Apoptotic (%): 80%
  Population Fragmented Nuclei (%): 3%
  Population Healthy Nuclei (%): 87%
  Population Hoechst High Intensity Objects (%): 12%
  Population Membrane Permeable-Phenotype (%): 6%
  Population Mitochondria Different-Phenotype (%): 16%
  Population Mitotic Cells (%): 20%
  Population Normal (%): 87%
  Population Pyknosed Nuclei (%): 9%
  Population Tubulin-Different-Phenotype (%): 22%
  Total Cell Count: 85
[3]
  Population Apoptotic (%): 60%
  Population Fragmented Nuclei (%): 13%
  Population Healthy Nuclei (%): 73%
  Population Hoechst High Intensity Objects (%): 18%
  Population Membrane Permeable-Phenotype (%): 44%
  Population Mitochondria Different-Phenotype (%): 95%
  Population Mitotic Cells (%): 40%
  Population Normal (%): 81%
  Population Pyknosed Nuclei (%): 13%
  Population Tubulin-Different-Phenotype (%): 99%
  Total Cell Count: 153
[4]
  Population Apoptotic (%): 100%
  Population Fragmented Nuclei (%): 9%
  Population Healthy Nuclei (%): 74%
  Population Hoechst High Intensity Objects (%): 10%
  Population Membrane Permeable-Phenotype (%): 40%
  Population Mitochondria Different-Phenotype (%): 96%
  Population Mitotic Cells (%): 0%
  Population Normal (%): 89%
  Population Pyknosed Nuclei (%): 16%
  Population Tubulin-Different-Phenotype (%): 96%
  Total Cell Count: 63
[5]
  Population Apoptotic (%): 36%
  Population Fragmented Nuclei (%): 13%
  Population Healthy Nuclei (%): 64%
  Population Hoechst High Intensity Objects (%): 3%
  Population Membrane Permeable-Phenotype (%): 3%
  Population Mitochondria Different-Phenotype (%): 21%
  Population Mitotic Cells (%): 63%
  Population Normal (%): 96%
  Population Pyknosed Nuclei (%): 21%
  Population Tubulin-Different-Phenotype (%): 25%
  Total Cell Count: 124
[6]
  Population Apoptotic (%): 80%
  Population Fragmented Nuclei (%): 4%
  Population Healthy Nuclei (%): 87%
  Population Hoechst High Intensity Objects (%): 13%
  Population Membrane Permeable-Phenotype (%): 7%
  Population Mitochondria Different-Phenotype (%): 22%
  Population Mitotic Cells (%): 20%
  Population Normal (%): 86%
  Population Pyknosed Nuclei (%): 8%
  Population Tubulin-Different-Phenotype (%): 18%
  Total Cell Count: 82
[7]
  Population Apoptotic (%): 71%
  Population Fragmented Nuclei (%): 20%
  Population Healthy Nuclei (%): 59%
  Population Hoechst High Intensity Objects (%): 18%
  Population Membrane Permeable-Phenotype (%): 62%
  Population Mitochondria Different-Phenotype (%): 98%
  Population Mitotic Cells (%): 28%
  Population Normal (%): 81%
  Population Pyknosed Nuclei (%): 19%
  Population Tubulin-Different-Phenotype (%): 100%
  Total Cell Count: 171
[8]
  Population Apoptotic (%): 81%
  Population Fragmented Nuclei (%): 11%
  Population Healthy Nuclei (%): 64%
  Population Hoechst High Intensity Objects (%): 4%
  Population Membrane Permeable-Phenotype (%): 37%
  Population Mitochondria Different-Phenotype (%): 96%
  Population Mitotic Cells (%): 18%
  Population Normal (%): 95%
  Population Pyknosed Nuclei (%): 24%
  Population Tubulin-Different-Phenotype (%): 96%
  Total Cell Count: 72
[9]
  Population Apoptotic (%): 55%
  Population Fragmented Nuclei (%): 15%
  Population Healthy Nuclei (%): 63%
  Population Hoechst High Intensity Objects (%): 3%
  Population Membrane Permeable-Phenotype (%): 7%
  Population Mitochondria Different-Phenotype (%): 22%
  Population Mitotic Cells (%): 44%
  Population Normal (%): 96%
  Population Pyknosed Nuclei (%): 21%
  Population Tubulin-Different-Phenotype (%): 12%
  Total Cell Count: 117
[10]
  Population Apoptotic (%): 72%
  Population Fragmented Nuclei (%): 8%
  Population Healthy Nuclei (%): 79%
  Population Hoechst High Intensity Objects (%): 7%
  Population Membrane Permeable-Phenotype (%): 11%
  Population Mitochondria Different-Phenotype (%): 17%
  Population Mitotic Cells (%): 27%
  Population Normal (%): 92%
  Population Pyknosed Nuclei (%): 12%
  Population Tubulin-Different-Phenotype (%): 19%
  Total Cell Count: 82
[11]
  Population Apoptotic (%): 95%
  Population Fragmented Nuclei (%): 33%
  Population Healthy Nuclei (%): 39%
  Population Hoechst High Intensity Objects (%): 20%
  Population Membrane Permeable-Phenotype (%): 68%
  Population Mitochondria Different-Phenotype (%): 93%
  Population Mitotic Cells (%): 5%
  Population Normal (%): 79%
  Population Pyknosed Nuclei (%): 26%
  Population Tubulin-Different-Phenotype (%): 100%
  Total Cell Count: 221
[12]
  Population Apoptotic (%): 83%
  Population Fragmented Nuclei (%): 12%
  Population Healthy Nuclei (%): 72%
  Population Hoechst High Intensity Objects (%): 11%
  Population Membrane Permeable-Phenotype (%): 48%
  Population Mitochondria Different-Phenotype (%): 89%
  Population Mitotic Cells (%): 16%
  Population Normal (%): 88%
  Population Pyknosed Nuclei (%): 15%
  Population Tubulin-Different-Phenotype (%): 89%
  Total Cell Count: 93
